Bioassay records: PubChem, several laboratories
Rin1 Abl inh: inhibitors of Rin1-Abl protein binding, primary screen, biochemical, TR-FRET. 0.4% of 360,000 active. inhibition, % at 7.35 µM; in the data active means inhibition above about 5%, passing the limit was not always enough
TbMetRS inhib: T. brucei MetRS inhibitors, primary screen, biochemical, luminescence. methionyl-tRNA synthetase (Trypanosoma brucei brucei). purified T. brucei MetRS, ATP depletion, Kinase-Glo luminescence. inhibition, % at 11.9 µM. 0.4% of 360,000 active. AID 624268, 2012;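 active means inhibition above a per-plate cutoff of the control wells' mean inhibition plus 3 SD, cut at about 5.5% in these data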
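Dosing: 11.9 µM single point; system: parasite MetRS enzyme; technique: luminescence of leftover ATP; times: 15 min enzyme-compound preincubation, 2 h reaction, 10 min detection, 25 °C; replicates: each compound tested once; read-out basis: percent inhibition relative to median high and low control wells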
ATG4B inhibitor: ATG4B protease inhibitors, primary screen, biochemical, fluorescence, uHTS; Cysteine protease ATG4B (Homo sapiens), Q9Y4P1; ATG4B cleavage of LC3-PLA2, NBD-HPC fluorescence, 1 h; inhibition, % at 8.33 µM; 0.51% of 340,000 active; AID 504462, 2011; in the data active means inhibition above about 40%
UCH37 DUB inh: inhibitors of human UCH37 deubiquitinase, primary screen, biochemical, Ub-AMC cleavage, fluorescence; Ubiquitin carboxyl-terminal hydrolase isozyme L5 (Homo sapiens), Q9Y5K5; purified proteasome/UCH37; inhibition, % (no concentration beside the values); 0.33% of 330,000 active; AID 588478, 2011;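 active means mean inhibition over replicate wells above about 20%, limit read from the data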
Target sequence (Q9Y5K5 whole entry, looked up): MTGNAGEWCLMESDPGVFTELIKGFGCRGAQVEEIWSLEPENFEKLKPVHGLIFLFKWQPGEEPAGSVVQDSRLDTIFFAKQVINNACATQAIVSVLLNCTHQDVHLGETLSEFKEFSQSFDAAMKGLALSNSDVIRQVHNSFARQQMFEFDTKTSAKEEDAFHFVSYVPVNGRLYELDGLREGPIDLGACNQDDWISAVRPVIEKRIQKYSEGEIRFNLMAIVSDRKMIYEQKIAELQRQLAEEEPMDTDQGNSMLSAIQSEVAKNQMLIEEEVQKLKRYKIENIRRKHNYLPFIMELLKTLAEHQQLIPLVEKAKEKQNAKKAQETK
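Material: Human UCH37 enzyme supplied as purified proteasome complex | Schedule: 30 min compound-proteasome preincubation then 25 min substrate reaction, room temperature | Detection: AMC fluorescence from Ub-AMC cleavage, excitation 355 nm, emission 460 nm | Benchmarks: Wells without proteasome as full block, compound-free enzyme plus substrate as uninhibited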
ATG4B confirm: ATG4B protease inhibitors, retest, confirmation, biochemical, fluorescence, single concentration | shares compounds with ATG4B inhibitor | ATG4B protease fluorescent substrate cleavage assay | inhibition, % at 8.33 µM | 92% of 320 active | AID 504757, 2011; in the data active means inhibition above about 39%
PLA2 ctr: PLA2 enzyme inhibition, counter-screen for ATG4B inhibitor project, biochemical, single concentration, uHTS hits; shares compounds with ATG4B inhibitor; purified PLA2, NBD-C6-HPC fluorescence, 45 min; inhibition, % at 8.33 µM; 66% of 1,600 active; in the data active means inhibition above about 50%
A number is an active result; - = inactive; . = not tested or not shown. This is a sample that favours compounds with a hit; in the whole collection about 1.4% have one here.

SMILES	Rin1 Abl inh	TbMetRS inhib	ATG4B inhibitor	UCH37 DUB inh	PLA2 ctr	others
Cc1noc(/C=C/c2ccco2)c1S(=O)(=O)N1CCC(C(=O)N2c3ccccc3CC2C)CC1 (stereo not given)	-	-	47.7	-	75.8
CC1CCCN(C(=O)c2ccc3c(=O)n(Cc4ccc5c(c4)OCO5)c(=S)[nH]c3c2)C1 (stereo not given)	-	-	85	-	62
Cc1ccccc1N1C(=O)CN(Cc2sccc2C)C1=S	-	-	65	-	79
Oc1c(Cl)cc(Cl)cc1C=Nc1ccc2c(c1)OCCO2	-	-	48.1	-	-	ATG4B confirm=53.6
O=S(=O)(c1cccs1)N1CCN(c2ccccc2Cl)CC1	-	-	45	-	64
CCc1ccccc1N(CC)C(=O)C1CCN(c2ncnc3c2nc2n3CCCCC2)CC1	-	-	53	-	66
COc1cc(/C=C/C(=O)O)cc(S(=O)(=O)NC2CCCC2)c1OC	-	-	-	-	.
CC(C)N(Cc1ccccc1)C(=S)NC1CCCCC1	-	-	-	-	.
O=S1(=O)N(Cc2ccccc2F)CCCN1Cc1c(F)cccc1Cl	-	-	68	-	83
Cc1sc2nc(C(C)C)nc(SCC(=O)N3CCN(C(=O)c4ccco4)CC3)c2c1C	-	-	47	-	57
CN=c1scc(-c2ccc(Cl)cc2)n1C	-	-	-	-	.
CCOC(=O)[C@]12CCC=C1N(Cc1ccco1)C(=O)[C@H](CC(=O)NCc1ccc(OC)c(OC)c1)C2	.	-	.	.	.
Cc1noc(C)c1CSc1nc2sc(C)c(C)c2c(=O)n1-c1ccccc1	-	-	-	-	.
COc1ccc(C2/C(=C(/O)c3cnn(-c4ccccc4)c3C)C(=O)C(=O)N2CCN(C)C)cc1OC (stereo not given)	-	-	-	-	.
Cc1c(Cl)cccc1NC(=S)NCCc1ccc(Cl)cc1	-	-	85.6	-	88.6
COC(=O)Nc1nc2ccc(Br)cc2s1	-	-	-	-	.
CC1Cc2ccccc2N1C(=O)COC(=O)C1=COCCO1 (stereo not given)	-	-	-	-	.
O=C(Nc1ccccc1Cc1ccccc1)c1ccccc1NS(=O)(=O)c1ccc(Cl)s1	-	-	82	-	83
Fc1ccc(CCNC(=S)Nc2ccc(F)c(Cl)c2)cc1	-	-	44.2	-	-	ATG4B confirm=58.4
O=C1C=C(Nc2ccccc2)C(=O)c2ccccc21	-	-	-	-	.
O=C(O)c1ccccc1Nc1ccccc1C(=O)O	-	-	-	-	.
COc1cc2nc(C3CCC3)n(N)c(=O)c2cc1OC	-	-	-	-	.
Cc1nc(N2CCN(C(=O)c3ccco3)CC2)c2c3c(sc2n1)CCC3	-	-	67	-	71
O=C(NN=C1CCCCCC1)c1cn(-c2ccccc2)nc1-c1ccccc1	-	-	43	-	-	ATG4B confirm=62
CCOc1ccccc1NC(=O)c1ccc(OCC)c([N+](=O)[O-])c1	-	-	-	-	.
SMILES	Rin1 Abl inh	TbMetRS inhib	ATG4B inhibitor	UCH37 DUB inh	PLA2 ctr	others
O=C(c1ccc2c(=O)n(Cc3ccco3)c(=S)[nH]c2c1)N1CCN(Cc2ccccc2)CC1	-	-	-	-	.
CCCc1nc(SCC(=O)N2c3ccccc3CC2C)c2c(C)c(C)sc2n1 (stereo not given)	-	-	69	-	81
COc1cccc(-c2nc(SCC(=O)Nc3nc(-c4ccccc4)c(C)s3)[nH]c(=O)c2C#N)c1	-	-	41.8	-	-	ATG4B confirm=75.3
O=C(c1ccco1)N1CCN(C(=O)c2cccn3c(=O)c4c5c(sc4nc23)CCCC5)CC1	-	-	-	-	.
COC(=O)C1=C(C)Nc2nc(SCc3ccccc3)[nH]c(=O)c2C1c1cccs1 (stereo not given)	-	-	52.9	-	-
COc1ccc(NC(=O)CSc2nnc(-c3cccnc3)n2Cc2ccco2)c(OC)c1	-	-	-	-	.
